Experimental data: ChEMBL document CHEMBL1145116, “Imidazo[1,2-b]pyridazines, novel nucleus with potent and broad spectrum activity against human picornaviruses: design, synthesis, and biological evaluation” (J Med Chem, 2003)
Converted amounts (≈) assume the structure as drawn.

Experiments:
rhinovirus B14 [1] = assay: (§1) Cytopathic effect was evaluated against rhino virus usingCPE/XTT assay; type: functional, human rhinovirus14
In short: (§2)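 HeLa cells were seeded at 10 000 per well in medium 199 with 5% FBS and grown overnight at 37 °C. Surviving cells were read with XTT (0.4 mg/mL) plus PMS after 3-4 h at 37 °C. IC50 (CPE inhibition) and TC50 (versus a no-drug, no-virus control) came from the linear portion of the dose–response curves.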

rhinovirus B14 [2] = assay: (§3) Antiviral activity was evaluated against rhino virus using PRA assay; type: functional, organism-based, human rhinovirus14; conditions: Rhinovirus B
In short: (§4)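 Rhinovirus 14 was adsorbed for 1 h at room temperature onto confluent H-HeLa monolayers grown in medium 199 with 10% FBS. Cells were overlaid with agarose and growth medium (5% FBS) containing compound in DMSO (final DMSO 0.01%), then held at 37 °C under CO2 until plaques appeared in DMSO controls. Plates were formalin-fixed, crystal-violet stained and plaques counted, with duplicate wells averaged. IC50/IC90 were computed by Reed–Muench.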

Human rhinovirus sp. [3] = assay: as §3; type: functional, organism-based, human rhinovirus14; in short: as §4
Coxsackievirus A21 [4] = assay: Broad spectrum antiviral activity was evaluated against CA21C; type: functional, organism-based; conditions: Enterovirus C
Coxsackievirus A21 [5] = assay: Broad spectrum antiviral activity was evaluated against coxsackievirus A21 mouse muscle adapted (CA21M); type: functional, organism-based; conditions: Enterovirus C, Muscle tissue
Coxsackievirus B3 = assay: Broad spectrum antiviral activity was evaluated against CB3; type: functional, organism-based, and coxsackievirus b3; conditions: Enterovirus B
Human rhinovirus 1A = assay: Broad spectrum antiviral activity was evaluated against HRV-1A; type: functional, organism-based, human rhinovirus1a
rhinovirus A2 = assay: Broad spectrum antiviral activity was evaluated against HRV-2; type: functional, organism-based, human rhinovirus2; conditions: Rhinovirus A
Poliovirus 1 = assay: Broad spectrum antiviral activity was evaluated against PV1; type: functional, organism-based; conditions: Enterovirus C
rhinovirus A16 = assay: Broad spectrum antiviral activity was evaluated against HRV-16; type: functional, organism-based; conditions: Rhinovirus A
Human rhinovirus sp. [6] = assay: as §1; type: functional, human rhinovirus14; in short: as §2

Row | Structure (SMILES) | TC50 (rhinovirus B14 [1]) | IC50 (rhinovirus B14 [2]) | other results
1 | CNC(=O)/C=C(\c1ccc(C)cc1)c1ccc2nc(N)c(-c3ccc(F)cc3)n2n1 | >10 µg/mL | 0.23 µg/mL (≈ 0.573 µM) | –
2 | Nc1nc2ccc(/C(=N/Nc3ccccc3)c3ccccc3)nn2c1-c1ccc(F)cc1 | >10 µg/mL | > 10 µg/mL | –
3 | CNC(=O)/C=C(/c1ccccc1)c1ccc2nc(N)c(-c3ccc(F)cc3)n2n1 | – | > 10 µg/mL | –
4 | CNC(=O)/C=C(/c1ccc(C)cc1)c1ccc2nc(N)c(-c3ccc(F)cc3)n2n1 | >10 µg/mL | > 10 µg/mL | –
5 | CCOC(=O)/C=C(\c1ccccc1)c1ccc2nc(N)c(-c3ccc(F)cc3)n2n1 | – | > 10 µg/mL | –
6 | CNC(=O)/C=C(\c1ccccc1)c1ccc2nc(N)c(-c3ccc(F)cc3)n2n1 | 4.06 µg/mL (≈ 10.5 µM) | 0.11 µg/mL (≈ 0.284 µM) | –
7 | Nc1nc2ccc(C(=O)c3ccccc3)nn2c1-c1ccccc1 | – | – | IC50 (Human rhinovirus sp. [3]): 7.19 µg/mL (≈ 22.9 µM)
8 | CNC(=O)/C=C(/c1ccc(OC)cc1)c1ccc2nc(N)c(-c3ccc(F)cc3)n2n1 | >10 µg/mL | 4.2 µg/mL (≈ 10.1 µM) | –
9 | Nc1nc2ccc(/C(=N/O)c3ccccc3)nn2c1-c1ccccc1 | >10 µg/mL | 0.04 µg/mL (≈ 0.121 µM) | IC50 (Coxsackievirus A21 [4]): 0.04 µg/mL (≈ 0.121 µM); IC50 (Coxsackievirus A21 [5]): 0.02 µg/mL (≈ 0.0607 µM); IC50 (Coxsackievirus B3): 0.05 µg/mL (≈ 0.152 µM); IC50 (Human rhinovirus 1A): 0.05 µg/mL (≈ 0.152 µM); IC50 (rhinovirus A2): 0.03 µg/mL (≈ 0.0911 µM); IC50 (Poliovirus 1): 0.04 µg/mL (≈ 0.121 µM); IC50 (rhinovirus A16): 0.06 µg/mL (≈ 0.182 µM)
10 | CNC(=O)/C=C(\c1ccc(OC)cc1)c1ccc2nc(N)c(-c3ccc(F)cc3)n2n1 | >10 µg/mL | 0.6 µg/mL (≈ 1.44 µM) | –
11 | Nc1nc2ccc(/C(=N/O)c3ccccc3)nn2c1-c1ccc(F)cc1 | – | – | TC50 (Human rhinovirus sp. [6]): >10 µg/mL; IC50 (Human rhinovirus sp. [3]): 0.05 µg/mL (≈ 0.144 µM)
12 | CC(C)S(=O)(=O)n1c(N)nc2ccc(/C(=N/O)c3ccccc3)cc21 [ENVIROXIME] | – | – | IC50 (Human rhinovirus sp. [3]): 0.05 µg/mL (≈ 0.139 µM)
